# Where “and” joins values, the source holds several entries; their conditions need not be identical. Identical values can stand only once.
# System: HEK-293T
# Experiment: Multiplex assay against HEK293T
# Assay type: toxicity, cell-based
# Conditions: human
# Outline: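 Compound was added to live cells that had been stained at seeding with Hoechst33342, BioTracker Green Microtubule Cytoskeleton Dye, MitoTracker Red and Annexin V Alexa Fluor 680, and imaging followed on a CQ1 microscope at 37°C and 5% CO2. CellPathfinder machine-learning gating divided cells into Hoechst high-intensity objects or normal cells, normal cells into healthy, pyknosed or fragmented nuclei, and pyknosed cells into mitotic or apoptotic. Tubulin, mitochondrial-mass and membrane-permeability phenotypes are per cents of healthy-nucleus cells.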
# [1] = 12 h, 1 µM, compound concentration 1 uM
# [2] = 12 h, 10 µM, compound concentration 10 uM
# [3] = 24 h, 1 µM, compound concentration 1 uM
# [4] = 24 h, 10 µM, compound concentration 10 uM
# [5] = 48 h, 1 µM, compound concentration 1 uM
# [6] = 48 h, 10 µM, compound concentration 10 uM
smiles,measurement,setting,value
OCCCNc1cc(-c2ccnc(Nc3cccc(Cl)c3)n2)ccn1,Population Apoptotic (%),[1],66% and 65%
same,Population Fragmented Nuclei (%),[1],9% and 8%
same,Population Healthy Nuclei (%),[1],66% and 74%
same,Population Hoechst High Intensity Objects (%),[1],14% and 11%
same,Population Membrane Permeable-Phenotype (%),[1],0%
same,Population Mitochondria Different-Phenotype (%),[1],82% and 88%
same,Population Mitotic Cells (%),[1],33% and 34%
same,Population Normal (%),[1],85% and 88%
same,Population Pyknosed Nuclei (%),[1],24% and 16%
same,Population Tubulin-Different-Phenotype (%),[1],75% and 57%
same,Total Cell Count,[1],204 and 173
same,Population Apoptotic (%),[2],78% and 75%
same,Population Fragmented Nuclei (%),[2],14%
same,Population Healthy Nuclei (%),[2],55% and 67%
same,Population Hoechst High Intensity Objects (%),[2],30% and 41%
same,Population Membrane Permeable-Phenotype (%),[2],1% and 10%
same,Population Mitochondria Different-Phenotype (%),[2],83% and 85%
same,Population Mitotic Cells (%),[2],21% and 25%
same,Population Normal (%),[2],69% and 58%
same,Population Pyknosed Nuclei (%),[2],30% and 18%
same,Population Tubulin-Different-Phenotype (%),[2],80% and 72%
same,Total Cell Count,[2],249 and 224
same,Population Apoptotic (%),[3],91% and 77%
same,Population Fragmented Nuclei (%),[3],10% and 13%
same,Population Healthy Nuclei (%),[3],66% and 76%
same,Population Hoechst High Intensity Objects (%),[3],14% and 15%
same,Population Membrane Permeable-Phenotype (%),[3],0%
same,Population Mitochondria Different-Phenotype (%),[3],80% and 86%
same,Population Mitotic Cells (%),[3],8% and 22%
same,Population Normal (%),[3],85% and 84%
same,Population Pyknosed Nuclei (%),[3],22% and 10%
same,Population Tubulin-Different-Phenotype (%),[3],61%
same,Total Cell Count,[3],228 and 202
same,Population Apoptotic (%),[4],71% and 78%
same,Population Fragmented Nuclei (%),[4],16% and 15%
same,Population Healthy Nuclei (%),[4],44% and 54%
same,Population Hoechst High Intensity Objects (%),[4],41% and 45%
same,Population Membrane Permeable-Phenotype (%),[4],0% and 3%
same,Population Mitochondria Different-Phenotype (%),[4],85% and 91%
same,Population Mitotic Cells (%),[4],28% and 21%
same,Population Normal (%),[4],58% and 54%
same,Population Pyknosed Nuclei (%),[4],38% and 29%
same,Population Tubulin-Different-Phenotype (%),[4],88% and 82%
same,Total Cell Count,[4],237 and 207
same,Population Apoptotic (%),[5],82% and 61%
same,Population Fragmented Nuclei (%),[5],12% and 17%
same,Population Healthy Nuclei (%),[5],51% and 65%
same,Population Hoechst High Intensity Objects (%),[5],18% and 21%
same,Population Membrane Permeable-Phenotype (%),[5],1% and 0%
same,Population Mitochondria Different-Phenotype (%),[5],88% and 84%
same,Population Mitotic Cells (%),[5],17% and 38%
same,Population Normal (%),[5],81% and 78%
same,Population Pyknosed Nuclei (%),[5],35% and 17%
same,Population Tubulin-Different-Phenotype (%),[5],68% and 59%
same,Total Cell Count,[5],232 and 193
same,Population Apoptotic (%),[6],71% and 83%
same,Population Fragmented Nuclei (%),[6],16% and 25%
same,Population Healthy Nuclei (%),[6],46%
same,Population Hoechst High Intensity Objects (%),[6],57% and 56%
same,Population Membrane Permeable-Phenotype (%),[6],1% and 8%
same,Population Mitochondria Different-Phenotype (%),[6],78% and 85%
same,Population Mitotic Cells (%),[6],28% and 16%
same,Population Normal (%),[6],42% and 43%
same,Population Pyknosed Nuclei (%),[6],37% and 28%
same,Population Tubulin-Different-Phenotype (%),[6],76% and 79%
same,Total Cell Count,[6],262 and 238
CN(C)C(=O)Cn1cc(-c2ccc(-c3nnc4ccccn34)cc2)cn1,Population Apoptotic (%),[1],31% and 43%
same,Population Fragmented Nuclei (%),[1],7%
same,Population Healthy Nuclei (%),[1],80% and 79%
same,Population Hoechst High Intensity Objects (%),[1],9% and 10%
same,Population Membrane Permeable-Phenotype (%),[1],0%
same,Population Mitochondria Different-Phenotype (%),[1],40% and 59%
same,Population Mitotic Cells (%),[1],68% and 56%
same,Population Normal (%),[1],90% and 89%
same,Population Pyknosed Nuclei (%),[1],11% and 12%
same,Population Tubulin-Different-Phenotype (%),[1],32% and 27%
same,Total Cell Count,[1],432 and 337
same,Population Apoptotic (%),[2],32% and 51%
same,Population Fragmented Nuclei (%),[2],9% and 7%
same,Population Healthy Nuclei (%),[2],76% and 80%
same,Population Hoechst High Intensity Objects (%),[2],7% and 8%
same,Population Membrane Permeable-Phenotype (%),[2],0%
same,Population Mitochondria Different-Phenotype (%),[2],61% and 55%
same,Population Mitotic Cells (%),[2],67% and 48%
same,Population Normal (%),[2],92% and 91%
same,Population Pyknosed Nuclei (%),[2],14% and 12%
same,Population Tubulin-Different-Phenotype (%),[2],42% and 18%
same,Total Cell Count,[2],427 and 356
same,Population Apoptotic (%),[3],27% and 46%
same,Population Fragmented Nuclei (%),[3],10% and 9%
same,Population Healthy Nuclei (%),[3],77% and 82%
same,Population Hoechst High Intensity Objects (%),[3],6% and 7%
same,Population Membrane Permeable-Phenotype (%),[3],0%
same,Population Mitochondria Different-Phenotype (%),[3],28% and 44%
same,Population Mitotic Cells (%),[3],72% and 53%
same,Population Normal (%),[3],93% and 92%
same,Population Pyknosed Nuclei (%),[3],12% and 7%
same,Population Tubulin-Different-Phenotype (%),[3],22% and 18%
same,Total Cell Count,[3],595 and 447
same,Population Apoptotic (%),[4],35% and 61%
same,Population Fragmented Nuclei (%),[4],7% and 13%
same,Population Healthy Nuclei (%),[4],78% and 79%
same,Population Hoechst High Intensity Objects (%),[4],4% and 7%
same,Population Membrane Permeable-Phenotype (%),[4],0%
same,Population Mitochondria Different-Phenotype (%),[4],44% and 39%
same,Population Mitotic Cells (%),[4],64% and 38%
same,Population Normal (%),[4],95% and 92%
same,Population Pyknosed Nuclei (%),[4],13% and 7%
same,Population Tubulin-Different-Phenotype (%),[4],27% and 11%
same,Total Cell Count,[4],506 and 425
same,Population Apoptotic (%),[5],18% and 32%
same,Population Fragmented Nuclei (%),[5],11%
same,Population Healthy Nuclei (%),[5],81% and 80%
same,Population Hoechst High Intensity Objects (%),[5],3% and 4%
same,Population Membrane Permeable-Phenotype (%),[5],0%
same,Population Mitochondria Different-Phenotype (%),[5],20% and 22%
same,Population Mitotic Cells (%),[5],81% and 67%
same,Population Normal (%),[5],96% and 95%
same,Population Pyknosed Nuclei (%),[5],6% and 7%
same,Population Tubulin-Different-Phenotype (%),[5],13% and 12%
same,Total Cell Count,[5],946 and 572
same,Population Apoptotic (%),[6],30% and 37%
same,Population Fragmented Nuclei (%),[6],18% and 14%
same,Population Healthy Nuclei (%),[6],74% and 79%
same,Population Hoechst High Intensity Objects (%),[6],5% and 2%
same,Population Membrane Permeable-Phenotype (%),[6],0%
same,Population Mitochondria Different-Phenotype (%),[6],24% and 27%
same,Population Mitotic Cells (%),[6],69% and 62%
same,Population Normal (%),[6],94% and 97%
same,Population Pyknosed Nuclei (%),[6],6% and 5%
same,Population Tubulin-Different-Phenotype (%),[6],14% and 12%
same,Total Cell Count,[6],753 and 616
COc1ccccc1N1CCN(CCCCNC(=O)c2ccc3ccccc3c2)CC1.Cl,Population Apoptotic (%),[1],45% and 36%
same,Population Fragmented Nuclei (%),[1],7% and 6%
same,Population Healthy Nuclei (%),[1],81% and 79%
same,Population Hoechst High Intensity Objects (%),[1],6% and 5%
same,Population Mitochondria Different-Phenotype (%),[1],53% and 76%
same,Population Mitotic Cells (%),[1],54% and 63%
same,Population Normal (%),[1],93% and 94%
same,Population Tubulin-Different-Phenotype (%),[1],41% and 35%
same,Total Cell Count,[1],430 and 354
same,Population Apoptotic (%),[2],71% and 70%
same,Population Fragmented Nuclei (%),[2],4% and 7%
same,Population Healthy Nuclei (%),[2],69% and 75%
same,Population Hoechst High Intensity Objects (%),[2],16% and 15%
same,Population Mitochondria Different-Phenotype (%),[2],90% and 93%
same,Population Mitotic Cells (%),[2],28% and 29%
same,Population Normal (%),[2],83% and 84%
same,Population Tubulin-Different-Phenotype (%),[2],75% and 72%
same,Total Cell Count,[2],321 and 256
same,Population Apoptotic (%),[3],27% and 36%
same,Population Fragmented Nuclei (%),[3],8% and 7%
same,Population Healthy Nuclei (%),[3],78% and 82%
same,Population Hoechst High Intensity Objects (%),[3],6%
same,Population Mitochondria Different-Phenotype (%),[3],38% and 62%
same,Population Mitotic Cells (%),[3],72% and 63%
same,Population Normal (%),[3],93%
same,Population Tubulin-Different-Phenotype (%),[3],32% and 26%
same,Total Cell Count,[3],561 and 444
same,Population Apoptotic (%),[4],56% and 60%
same,Population Fragmented Nuclei (%),[4],7% and 10%
same,Population Healthy Nuclei (%),[4],74% and 69%
same,Population Hoechst High Intensity Objects (%),[4],13% and 17%
same,Population Mitochondria Different-Phenotype (%),[4],96% and 94%
same,Population Mitotic Cells (%),[4],43% and 39%
same,Population Normal (%),[4],86% and 82%
same,Population Tubulin-Different-Phenotype (%),[4],87% and 66%
same,Total Cell Count,[4],393 and 276
same,Population Apoptotic (%),[5],20% and 46%
same,Population Healthy Nuclei (%),[5],81% and 78%
same,Population Hoechst High Intensity Objects (%),[5],3% and 5%
same,Population Mitochondria Different-Phenotype (%),[5],34% and 37%
same,Population Mitotic Cells (%),[5],79% and 53%
same,Population Normal (%),[5],96% and 94%
same,Population Tubulin-Different-Phenotype (%),[5],20% and 22%
same,Total Cell Count,[5],841 and 635
same,Population Apoptotic (%),[6],60% and 78%
same,Population Fragmented Nuclei (%),[6],8%
same,Population Healthy Nuclei (%),[6],77% and 78%
same,Population Hoechst High Intensity Objects (%),[6],8% and 10%
same,Population Mitochondria Different-Phenotype (%),[6],88% and 92%
same,Population Mitotic Cells (%),[6],40% and 21%
same,Population Normal (%),[6],91% and 89%
same,Population Tubulin-Different-Phenotype (%),[6],73% and 71%
same,Total Cell Count,[6],519 and 329

# Reference: ChEMBL document CHEMBL5724801, “EUbOPEN Chemogenomics Library - Multiplex” (2024)
